This note sets out measurements from ChEMBL document CHEMBL5136969, “A niclosamide-tobramycin hybrid adjuvant potentiates cefiderocol against P. aeruginosa” (2021).

The structures appear in SMILES notation. Calls of active or inactive are those of the source.

The subject of test [1] is Pseudomonas aeruginosa. Nature of the test: Potentiation of ceftolozane-induced antibiotic activity against Pseudomonas aeruginosa PAO1 assessed as MIC fold reduction at 8 ug/ml after 18 hrs by microbroth dilution method. The class given is functional. Conditions: dose 8 µg/ml. In outline: (§1)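 Adjuvant held at a fixed 8 μg/mL while the antibiotic was 2-fold serially diluted in Mueller-Hinton broth (MHB), per CLSI microbroth dilution. Overnight cultures were adjusted in saline to 0.5 McFarland, then diluted 1:50 in MHB to about 5 × 10^5 CFU/mL final, and incubated 18 h at 37 °C. MIC was the lowest concentration with no visible turbidity, confirmed at 590 nm. Fold potentiation = MIC alone / MIC with adjuvant.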
(In general: Dilution methods test growth across graded concentrations, often in twofold steps.)

Test [2] has as its system Pseudomonas aeruginosa. Nature of the test: Potentiation of fosfomycin-induced antibiotic activity against Pseudomonas aeruginosa PAO1 assessed as MIC fold reduction at 8 ug/ml after 18 hrs by microbroth dilution method. In kind it is functional. Conditions: dose 8 µg/ml. In outline:
as §1

For test [3], the system named is Pseudomonas aeruginosa. Kind of test: Potentiation of ciprofloxacin-induced antibiotic activity against Pseudomonas aeruginosa PAO1 assessed as MIC fold reduction at 8 ug/ml after 18 hrs by microbroth dilution method. In kind it is functional. Conditions: dose 8 µg/ml. The procedure, abridged: as §1
Test [4] deals with Pseudomonas aeruginosa. Nature of the test: Potentiation of ceftazidime-induced antibiotic activity against MDR clinical isolate Pseudomonas aeruginosa PA264 assessed as MIC fold reduction at 8 ug/ml after 18 hrs by microbroth dilution method. Conditions: dose 8.0 µg/ml. In kind it is functional, organism-based. The procedure, abridged: as §1
The next test relates to Acinetobacter baumannii. Nature of the test: Potentiation of sulfamethoxazole-induced antibiotic activity against Acinetobacter baumannii ATCC 17978 assessed as MIC fold reduction at 8 ug/ml after 18 hrs by microbroth dilution method. In kind it is functional. Conditions: dose 8 µg/ml.
The subject of test [5] is Pseudomonas aeruginosa. Nature of the test: Potentiation of moxifloxacin-induced antibiotic activity against Pseudomonas aeruginosa PA263 assessed as MIC fold reduction in ID-CAMHB condition at 8 ug/ml after 18 hrs by microbroth dilution method. The class given is functional, organism-based. Conditions: dose 8.0 µg/ml.
Test [6] relates to Escherichia coli. Nature of the test: Potentiation of linezolid-induced antibiotic activity against Escherichia coli ATCC 25922 assessed as MIC fold reduction at 8 ug/ml after 18 hrs by microbroth dilution method. In kind it is functional. The settings on record: dose 8 µg/ml. The procedure, abridged:
as §1

The test system of test [7] is Pseudomonas aeruginosa. Nature of the test: Antibacterial activity against colistin-resistant clinical isolate Pseudomonas aeruginosa PA101243 assessed as reduction in bacterial growth after 18 hrs by microbroth dilution method. The class given is functional. The procedure, abridged: (§2)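 Broth microdilution per CLSI in Mueller-Hinton broth (MHB). Overnight cultures were adjusted to 0.5 McFarland in saline, diluted 1:50 in MHB, and added at about 5 × 10^5 CFU/mL final to equal volumes of 2-fold serial dilutions of agent. Incubation was 18 h at 37 °C. MIC was the lowest concentration with no visible turbidity, confirmed by absorbance at 590 nm.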

The next test deals with Enterobacter cloacae. Nature of the test: Antibacterial activity against Enterobacter cloacae 118564 assessed as reduction in bacterial growth after 18 hrs in presence of cefiderocol by microbroth dilution method. The class given is functional. In outline: (§3)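 Checkerboard in Mueller-Hinton broth: cefiderocol 2-fold diluted on one axis, adjuvant 2-fold on the other. Overnight cultures were adjusted to 0.5 McFarland in saline, diluted 1:50 in MHB, and inoculated at about 5 × 10^5 CFU/mL. Incubation was 18 h at 37 °C. Turbidity was read visually and confirmed at 590 nm. FIC index = FIC of antibiotic + FIC of adjuvant; ≤0.5 synergy, >4 antagonism.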

Test [8] has as its system Pseudomonas aeruginosa. Kind of test: Antibacterial activity against MDR clinical isolate Pseudomonas aeruginosa PA109084 assessed as reduction in bacterial growth after 18 hrs by microbroth dilution method. The class given is functional. The procedure, abridged:
(§4)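 CLSI broth microdilution. Overnight cultures were adjusted in saline to 0.5 McFarland, diluted 1:50 in Mueller-Hinton broth (MHB), and inoculated at about 5 × 10^5 CFU/mL. Agents were 2-fold serially diluted in MHB, mixed 1:1 with inoculum, and held at 37 °C for 18 h. MIC was the lowest concentration with no visible turbidity, confirmed at 590 nm.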

Test [9] deals with Pseudomonas aeruginosa. Nature of the test: Antibacterial activity against MDR clinical isolate Pseudomonas aeruginosa PA101885 assessed as reduction in bacterial growth after 18 hrs in presence of cefiderocol by microbroth dilution method. The class given is functional. In outline:
(§5)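 Checkerboard in MHB (iron-replete, not iron-depleted CAMHB). Cefiderocol was 2-fold serially diluted along one axis and the adjuvant along the other. Inoculum was 0.5 McFarland diluted 1:50, about 5 × 10^5 CFU/mL final. Incubation was 18 h at 37 °C, with turbidity read visually and confirmed at 590 nm. FIC was the MIC in combination over the MIC alone for each agent, and the FIC index was their sum. Cut-offs were ≤0.5 synergy, >0.5–4 additive, >4 antagonism.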

Test [10] deals with Pseudomonas aeruginosa. Kind of test: Antibacterial activity against MDR clinical isolate Pseudomonas aeruginosa PA86052 assessed as reduction in bacterial growth after 18 hrs by microbroth dilution method. In kind it is functional. The procedure, abridged:
as §4

Test [11] concerns Pseudomonas aeruginosa. Nature of the test: Antibacterial activity against colistin-resistant clinical isolate Pseudomonas aeruginosa PA91433 assessed as reduction in bacterial growth after 18 hrs by microbroth dilution method. The class given is functional. The procedure, abridged:
as §2

Test [12] concerns Pseudomonas aeruginosa. Kind of test: Antibacterial activity against MDR clinical isolate Pseudomonas aeruginosa PA108590 assessed as reduction in bacterial growth after 18 hrs in presence of cefiderocol by microbroth dilution method. The class given is functional. The procedure, abridged:
(§6)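 Checkerboard in MHB. Cefiderocol was 2-fold serially diluted along one axis and the adjuvant along the other. Inoculum was prepared from 0.5 McFarland saline suspensions diluted 1:50 in MHB, giving about 5 × 10^5 CFU/mL final. Plates ran 18 h at 37 °C, with turbidity confirmed at 590 nm. FIC = combination MIC ÷ MIC alone for each agent, and FIC index = sum of both. Interpretation: ≤0.5 synergy, >0.5–4 additive, >4 antagonism.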

In another test the test system is Enterococcus faecalis. Kind of test: Antibacterial activity against Enterococcus faecalis ATCC 29212 assessed as reduction in bacterial growth after 18 hrs by microbroth dilution method. The class given is functional. In outline:
(§7)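 CLSI microbroth dilution in MHB. Overnight cultures were adjusted to 0.5 McFarland in saline, diluted 1:50, and inoculated at about 5 × 10^5 CFU/mL. Agents were 2-fold serially diluted and incubated 18 h at 37 °C. MIC is the lowest concentration without visible turbidity, confirmed by absorbance at 590 nm. Medium with and without cells served as controls.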

In test [13] the test system is Escherichia coli. Nature of the test: Antibacterial activity against Escherichia coli 94393 assessed as potentiation of cefiderocol antibacterial activity by measuring FIC after 18 hrs by microbroth dilution method. In kind it is functional. The procedure, abridged:
as §3

For test [14], the system named is Escherichia coli. Nature of the test: Antibacterial activity against Escherichia coli 94393 assessed as reduction in bacterial growth after 18 hrs by microbroth dilution method. The class given is functional. In outline:
as §7

Test [15] has as its system Pseudomonas aeruginosa. Kind of test: Potentiation of ceftazidime-induced antibiotic activity against MDR clinical isolate Pseudomonas aeruginosa PA260 assessed as MIC fold reduction at 8 ug/ml after 18 hrs by microbroth dilution method. In kind it is functional, organism-based. Conditions: dose 8.0 µg/ml. The procedure, abridged: as §1
For test [16], the system named is Escherichia coli. Kind of test: Antibacterial activity against Escherichia coli 94474 assessed as reduction in bacterial growth after 18 hrs in presence of cefiderocol by microbroth dilution method. The class given is functional. The procedure, abridged: as §3
The next test deals with Klebsiella pneumoniae. Nature of the test: Antibacterial activity against Klebsiella pneumoniae KP116381 assessed as potentiation of cefiderocol antibacterial activity by measuring FIC after 18 hrs by microbroth dilution method. The class given is functional. The procedure, abridged: as §6
The test system of test [17] is Pseudomonas aeruginosa. Kind of test: Antibacterial activity against colistin-resistant clinical isolate Pseudomonas aeruginosa PA101243 assessed as reduction in bacterial growth by measuring FIC index after 18 hrs by microbroth dilution method. The class given is functional. The procedure, abridged: as §5
The subject of test [18] is Pseudomonas aeruginosa. Nature of the test: Antibacterial activity against MDR clinical isolate Pseudomonas aeruginosa PA260 assessed as reduction in bacterial growth after 18 hrs in presence of cefiderocol by microbroth dilution method. The class given is functional. The procedure, abridged:
as §6

In test [19] the test system is Pseudomonas aeruginosa. Kind of test: Potentiation of moxifloxacin-induced antibiotic activity against Pseudomonas aeruginosa PA264 assessed as MIC fold reduction in ID-CAMHB condition at 8 ug/ml after 18 hrs by microbroth dilution method. In kind it is functional, organism-based. Conditions: dose 8.0 µg/ml.

A word on the MIC: it is the lowest concentration that inhibits growth of the organism.

As to `NC[C@H]1O[C@H](O[C@H]2[C@H](OCCCCc3cn(-c4ccc(NC(=O)c5cc(Cl)ccc5O)cc4)nn3)[C@@H](O[C@H]3O[C@H](CO)[C@@H](O)[C@H](N)[C@H]3O)[C@H](N)C[C@@H]2N)[C@H](N)C[C@@H]1O`, the “fold change (FC)” value in the test with Pseudomonas aeruginosa [1], in the test on Pseudomonas aeruginosa [2], with Pseudomonas aeruginosa [3], in the test with Acinetobacter baumannii and in the test on Escherichia coli [6] was 4 in each case. Besides, the outcome in the test on Pseudomonas aeruginosa [4], in the test with Pseudomonas aeruginosa [5], in the test with Pseudomonas aeruginosa [15] and in the test on Pseudomonas aeruginosa [19] was Active. For the same compound, the minimal inhibitory concentration (MIC) is more than 128 µg/mL in the test with Pseudomonas aeruginosa [7]; 0.25 µg/mL in the test on Enterobacter cloacae; more than 128 µg/mL in the test with Pseudomonas aeruginosa [8]; 2 µg/mL with Pseudomonas aeruginosa [9]; more than 128 µg/mL in the test with Pseudomonas aeruginosa [10]; more than 128 µg/mL in the test with Pseudomonas aeruginosa [11]. Moreover, the MIC in the test with Pseudomonas aeruginosa [12] is 4 µg/mL; with Enterococcus faecalis it was more than 128 µg/mL; in the test with Escherichia coli [14], more than 128 µg/mL; in the test on Escherichia coli [16] it was 8 µg/mL; with Pseudomonas aeruginosa [18], 0.125 µg/mL. The FIC stood at 0.25 with Escherichia coli [13], 0.5 with Klebsiella pneumoniae and 0.125 with Pseudomonas aeruginosa [17].
